From ChEMBL document CHEMBL1152409, “Constituents of the moss Polytrichum commune” (J Nat Prod, 2009)

What was measured:
Assay type in all cases: functional, cell-based
A549 = experiment: Cytotoxicity against human A549 cells after 24 hrs by MTT assay; conditions: A549, 24 h
Method in brief: (§1)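 Cell lines from ATCC were seeded at 3000 cells per well and exposed to a range of compound concentrations 24 h after seeding. Treatment lasted 24 h. MTT was then added and plates were incubated for a further 24 h. Viability was read as absorbance at 570 nm, and IC50 was determined.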

HepG2 = experiment: Cytotoxicity against human HepG2 cells after 24 hrs by MTT assay; conditions: HepG2, 24 h; method in brief: as §1
LoVo = experiment: Cytotoxicity against human LoVo cells after 24 hrs by MTT assay; method in brief: as §1
MDA-MB-435 = experiment: Cytotoxicity against human MDA-MB-435 cells after 24 hrs by MTT assay; conditions: MDA-MB-435, 24 h; method in brief: as §1
[1] = Cytotoxicity against human cells 6T-CEM after 24 hrs by MTT assay; method in brief: as §1

Measured: IC50

O=C1C[C@@H](c2ccccc2)Oc2cc(O)cc(/C=C\c3ccccc3)c21 [COMMUNIN A]
> 5 µg/mL: all assays above

O=C1C[C@@H](c2ccccc2)Oc2cc(O)cc(/C=C/c3ccccc3)c21 [COMMUNIN B]
> 5 µg/mL: all assays above

O=C1C[C@@H]2c3ccccc3O[C@H]3c4ccc(O)cc4-c4c(O)cc(O)c1c4[C@H]23 [OHIOENSIN H]
> 5 µg/mL: all assays above
